Measurements reported in ChEMBL document CHEMBL4477216, “Discovery and Optimization of Small Molecule Splicing Modifiers of Survival Motor Neuron 2 as a Treatment for Spinal Muscular Atrophy” (J Med Chem, 2016).

Assays:
Mus musculus [1] = test: In vivo inhibition of mRNA splicing of human SMN2 exon 7 in FVB.Cg-Tg(SMN2 delta 7 exon)4299Ahmb Tg(SMN2)89Ahmb Smn1tm1Msd/J mouse assessed as increase in SMN protein level in brain at 1 mg/kg, ip qd administered on postnatal day 3 to day 9 by HTRF assay relative to control; format: functional; design: scale not given: the % may be the effect or the level left
Summary of the method: (§1)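 Homozygous Δ7 SMA mice were dosed IP once daily from PND3 to PND9 with compound or vehicle (100% DMSO solution, 2.5 mL/kg). Brain, spinal cord and quadriceps were homogenized in RIPA buffer with protease inhibitors. SMN was read by HTRF (anti-SMN d2 and Kryptate antibodies, overnight rt, 665/620 nm) and normalized to BCA total protein. Values are % change versus vehicle ±SD; 5-11 mice per group.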

Mus musculus [2] = test: In vivo inhibition of mRNA splicing of human SMN2 exon 7 in FVB.Cg-Tg(SMN2 delta 7 exon)4299Ahmb Tg(SMN2)89Ahmb Smn1tm1Msd/J mouse assessed as increase in SMN protein level in brain at 0.1 mg/kg, ip qd administered on postnatal day 3 to day 9 by HTRF assay relative to control; format: functional; design: scale not given: the % may be the effect or the level left; summary of the method: as §1
Mus musculus [3] = test: In vivo inhibition of mRNA splicing of human SMN2 exon 7 in FVB.Cg-Tg(SMN2 delta 7 exon)4299Ahmb Tg(SMN2)89Ahmb Smn1tm1Msd/J mouse assessed as increase in SMN protein level in quadriceps at 0.1 mg/kg, ip qd administered on postnatal day 3 to day 9 by HTRF assay relative to control; format: functional; design: scale not given: the % may be the effect or the level left; summary of the method: as §1
Mus musculus [4] = test: In vivo inhibition of mRNA splicing of human SMN2 exon 7 in FVB.Cg-Tg(SMN2 delta 7 exon)4299Ahmb Tg(SMN2)89Ahmb Smn1tm1Msd/J mouse assessed as increase in SMN protein level in quadriceps administered as ip qd on postnatal day 3 to day 9 by HTRF assay; format: functional, organism-based; summary of the method: as §1
[5] = Efflux ratio of apparent permeability from basolateral to apical over apical to basolateral side in human Caco2 cells; format: ADME, cell-based; details: Caco-2
Summary of the method: (§2)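 Bidirectional permeability was measured across a Caco-2 cell monolayer. Papp was reported, and efflux was expressed as the B-A/A-B ratio.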

Mus musculus [6] = test: In vivo inhibition of mRNA splicing of human SMN2 exon 7 in po dosed FVB.Cg-Tg(SMN2 delta 7 exon)4299Ahmb Tg(SMN2)89Ahmb Smn1tm1Msd/J mouse assessed as increase in survival time administered as bid on postnatal day 24; format: functional, organism-based
Summary of the method: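 Δ7 SMA mice were dosed IP once daily from PND3 to PND23 with compound or vehicle in DMSO (2.5 mL/kg). From PND24 dosing was oral, twice daily, in 0.5% HPMC/0.1% Tween-80 at a higher daily dose. Survivors were counted daily to give median survival time and the fraction alive at study end.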

[7] = AUC (0 to 24 hrs) in FVB.Cg-Tg(SMN2 delta 7 exon)4299Ahmb Tg(SMN2)89Ahmb Smn1tm1Msd/J mouse at 10 mg/kg, ip; format: ADME, organism-based; design: dose 10 mg/kg, time < 24 hr, route intraperitoneal; details: in vivo
Summary of the method: (§3)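 Single 10 mg/kg IP dose given on postnatal day 9 to neonatal mice. Vehicle was 100% DMSO solution (2.5 mL/kg). Plasma and brain drug levels were measured, giving plasma AUC0-24h and the brain/plasma ratio.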

[8] = Ratio of drug level in brain to plasma of Sprague-Dawley rat at 10 mg/kg, po measured at 6 hrs; format: ADME, organism-based; details: brain and plasma, read-out: BPR
Summary of the method: (§4)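 Male Sprague-Dawley rats got a single oral 10 mg/kg dose as a suspension in 0.5% hydroxypropyl methylcellulose with 0.1% Tween-80. Plasma was sampled at several time points up to 6 h post dose to give AUC0-6h. Total brain concentration was taken at 6 h to give the brain/plasma ratio.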

Mus musculus [9] = test: In vivo inhibition of mRNA splicing of human SMN2 exon 7 in FVB.Cg-Tg(SMN2 delta 7 exon)4299Ahmb Tg(SMN2)89Ahmb Smn1tm1Msd/J mouse assessed as increase in SMN protein level in spinal cord administered as ip qd on postnatal day 3 to day 9 by HTRF assay; format: functional, organism-based; summary of the method: as §1
Mus musculus [10] = test: In vivo inhibition of mRNA splicing of human SMN2 exon 7 in ip dosed FVB.Cg-Tg(SMN2 delta 7 exon)4299Ahmb Tg(SMN2)89Ahmb Smn1tm1Msd/J mouse assessed as increase in survival time administered as qd on postnatal day 3 to 23
[11] = Apparent permeability in human Caco2 cells; format: ADME, cell-based; details: Caco-2; summary of the method: as §2
[12] = Protein binding in human plasma; format: ADME, cell-free; details: read-out: PPB (converted)
[13] = AUC (0 to 6 hrs) in Sprague-Dawley rat at 10 mg/kg, po; format: ADME, organism-based; design: dose 10 mg/kg, time < 6 hr, route oral; details: in vivo; summary of the method: as §4
Mus musculus [14] = test: In vivo inhibition of mRNA splicing of human SMN2 exon 7 in FVB.Cg-Tg(SMN2 delta 7 exon)4299Ahmb Tg(SMN2)89Ahmb Smn1tm1Msd/J mouse assessed as increase in SMN protein level in spinal cord at 0.1 mg/kg, ip qd administered on postnatal day 3 to day 9 by HTRF assay relative to control; format: functional; design: scale not given: the % may be the effect or the level left; summary of the method: as §1
Mus musculus [15] = test: In vivo inhibition of mRNA splicing of human SMN2 exon 7 in FVB.Cg-Tg(SMN2 delta 7 exon)4299Ahmb Tg(SMN2)89Ahmb Smn1tm1Msd/J mouse assessed as increase in SMN protein level in spinal cord at 0.3 mg/kg, ip qd administered on postnatal day 3 to day 9 by HTRF assay relative to control; format: functional; design: scale not given: the % may be the effect or the level left; summary of the method: as §1
Mus musculus [16] = test: In vivo inhibition of mRNA splicing of human SMN2 exon 7 in FVB.Cg-Tg(SMN2 delta 7 exon)4299Ahmb Tg(SMN2)89Ahmb Smn1tm1Msd/J mouse assessed as increase in SMN protein level in brain administered as ip qd on postnatal day 3 to day 9 by HTRF assay; format: functional, organism-based; summary of the method: as §1
Mus musculus [17] = test: In vivo inhibition of mRNA splicing of human SMN2 exon 7 in FVB.Cg-Tg(SMN2 delta 7 exon)4299Ahmb Tg(SMN2)89Ahmb Smn1tm1Msd/J mouse assessed as increase in SMN protein level in brain at 0.3 mg/kg, ip qd administered on postnatal day 3 to day 9 by HTRF assay relative to control; format: functional; design: scale not given: the % may be the effect or the level left; summary of the method: as §1
Mus musculus [18] = test: In vivo inhibition of mRNA splicing of human SMN2 exon 7 in FVB.Cg-Tg(SMN2 delta 7 exon)4299Ahmb Tg(SMN2)89Ahmb Smn1tm1Msd/J mouse assessed as increase in SMN protein level in spinal cord at 3 mg/kg, ip qd administered on postnatal day 3 to day 9 by HTRF assay relative to control; format: functional; design: scale not given: the % may be the effect or the level left; summary of the method: as §1
[19] = Ratio of drug level in brain to plasma of FVB.Cg-Tg(SMN2 delta 7 exon)4299Ahmb Tg(SMN2)89Ahmb Smn1tm1Msd/J mouse at 10 mg/kg, ip; format: ADME, organism-based; details: brain and plasma, read-out: BPR; summary of the method: as §3
Mus musculus [20] = test: In vivo inhibition of mRNA splicing of human SMN2 exon 7 in FVB.Cg-Tg(SMN2 delta 7 exon)4299Ahmb Tg(SMN2)89Ahmb Smn1tm1Msd/J mouse assessed as increase in SMN protein level in quadriceps at 0.3 mg/kg, ip qd administered on postnatal day 3 to day 9 by HTRF assay relative to control; format: functional; design: scale not given: the % may be the effect or the level left; summary of the method: as §1

Row | Structure (SMILES) | Activity (Mus musculus [1]) [%] | Activity (Mus musculus [2]) [%] | Activity (Mus musculus [3]) [%] | Activity (Mus musculus [4]) | efflux ratio [5] | Activity (Mus musculus [6]) | AUC(0-t) at 24 h [7] [ng·h/mL] | Kp at 6 h [8] | Activity (Mus musculus [9]) | Activity (Mus musculus [10]) | Papp [11] [×10⁻⁶ cm/s] | fraction unbound [12] | AUC(0-t) at 6 h [13] [ng·h/mL] | Activity (Mus musculus [14]) [%] | Activity (Mus musculus [15]) [%] | Activity (Mus musculus [16]) | Activity (Mus musculus [17]) [%] | Activity (Mus musculus [18]) [%] | Kp [19] | Activity (Mus musculus [20]) [%]
1 | Cc1cn2nc(-c3cc(=O)n4cc(N5CCN(C)CC5)ccc4n3)cc2c(C)n1 | 149 | 43 | 6 | Dose-dependent effect | 1.7 | Dose-dependent effect | 6900 | 1.6 | Dose-dependent effect | Dose-dependent effect | 7.5 | 0.2 | 2100 | 26 | 67 | Dose-dependent effect | 61 | 189 | 2.9 | 33
2 | Cc1cn2cc(-c3cc4ccc(N5CCN(C)CC5)cc4c(=O)o3)nc2c(C)n1 | 345 | 66 | 14 | Dose-dependent effect | 1.3 | Dose-dependent effect | 5000 | 11 | Dose-dependent effect | Dose-dependent effect | 1.2 | 0.07 | 790 | 35 | 98 | Dose-dependent effect | 114 | 284 | 17 | 83
3 | CCN1CCN(c2ccc3cc(-c4cn5cc(C)nc(C)c5n4)c(=O)oc3c2)C[C@@H]1C | – | 115 | 154 | Dose-dependent effect | 1.9 | Dose-dependent effect | 3600 | 19 | Dose-dependent effect | Dose-dependent effect | 1.2 | 0.04 | 1100 | 92 | 164 | Dose-dependent effect | 194 | – | 18 | 147
